Assay results from ChEMBL document CHEMBL1122401, “Synthesis and pharmacological activity of 6-[(E)-2-(2,6,6-trimethyl-1-cyclohexen-1-yl)ethen-1-yl]- and 6-(1,2,3,4-tetrahydro-1,1,4,4-tetramethyl-6-naphthyl)-2-naphthalenecarboxylic acids” (1983).

Columns and labels:
[1] = Relative activity as reciprocal of the ratio of ED50 (retinoid) / ED50 (retinoic acid) when control was 3 x 10e-11; assay type: functional
Cricetinae gen. sp. [2] = assay: Reversal of keratinization process in hamster tracheal organ culture at concentration of 10e-11 M expressed as percent of active cultures out of 5 cultures; assay type: functional, Trachea
[3] = target: T1, Ornithine decarboxylase (Mus musculus) (UniProt P00860); assay: Percent inhibition of induction of ODC(ornithine decarboxylase) by TPA in mouse skin at a dose of 17.0 nmol
T1 sequence (whole entry): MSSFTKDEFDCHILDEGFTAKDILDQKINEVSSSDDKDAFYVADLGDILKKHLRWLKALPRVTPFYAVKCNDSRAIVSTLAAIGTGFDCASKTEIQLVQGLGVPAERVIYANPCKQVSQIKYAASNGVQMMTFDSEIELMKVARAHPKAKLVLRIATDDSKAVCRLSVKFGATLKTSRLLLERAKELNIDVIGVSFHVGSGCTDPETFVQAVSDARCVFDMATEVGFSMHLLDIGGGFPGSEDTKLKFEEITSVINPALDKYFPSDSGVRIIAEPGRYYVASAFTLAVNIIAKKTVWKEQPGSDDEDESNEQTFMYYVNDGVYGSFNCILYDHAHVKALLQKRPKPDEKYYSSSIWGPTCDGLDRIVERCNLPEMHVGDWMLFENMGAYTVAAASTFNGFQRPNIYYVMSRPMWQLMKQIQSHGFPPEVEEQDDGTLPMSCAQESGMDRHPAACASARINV
In short: (§1)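 ODC induction by the tumour-promoting phorbol ester TPA, measured in mouse dorsal epidermis. Retinoid was tested at 1.7 or 17 nmol dose levels. Activity is expressed as a percentage of that of retinoic acid at the same dose.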

Cricetinae gen. sp. [4] = assay: Reversal of keratinization process in hamster tracheal organ culture at concentration of 10e-10 M expressed as percent of active cultures out of 13 cultures; assay type: functional, Trachea
Cricetinae gen. sp. [5] = assay: Reversal of keratinization process in hamster tracheal organ culture at concentration of 10e-9 M expressed as percent of active cultures out of 12 cultures; assay type: functional, Trachea
[6] = target: T1, Ornithine decarboxylase (Mus musculus); assay: Percent inhibition of induction of ODC(ornithine decarboxylase) by TPA in mouse skin at a dose of 1.7 nmol; in short: as §1
[7] = Relative activity as reciprocal of the ratio of ED50 (retinoid) / ED50 (retinoic acid) when control was 6 x 10e-12; assay type: functional
Cricetinae gen. sp. [8] = assay: Reversal of keratinization process in hamster tracheal organ culture at concentration of 10e-8 M expressed as percent of active cultures out of 7 cultures; assay type: functional, Trachea
Cricetinae gen. sp. [9] = assay: Reversal of keratinization process in hamster tracheal organ culture at concentration of 10e-10 M expressed as percent of active cultures out of 22 cultures; assay type: functional, Trachea
Cricetinae gen. sp. [10] = assay: Reversal of keratinization process in hamster tracheal organ culture at concentration of 10e-11 M expressed as percent of active cultures out of 22 cultures; assay type: functional, Trachea
Cricetinae gen. sp. [11] = assay: Reversal of keratinization process in hamster tracheal organ culture at concentration of 10e-9 M expressed as percent of active cultures out of 7 cultures; assay type: functional, Trachea
Cricetinae gen. sp. [12] = assay: Reversal of keratinization process in hamster tracheal organ culture at concentration of 10e-12 M expressed as percent of active cultures out of 15 cultures; assay type: functional, Trachea
[13] = Relative activity as reciprocal of the ratio of ED50 (retinoid) / ED50 (retinoic acid) when control was 7 x 10e-12; assay type: functional

Structure (SMILES) | Ratio [1] | Active culture (Cricetinae gen. sp. [2]) [%] | inhibition [3] [%] | Active culture (Cricetinae gen. sp. [4]) [%] | Active culture (Cricetinae gen. sp. [5]) [%] | inhibition [6] [%] | Ratio [7] | Active culture (Cricetinae gen. sp. [8]) [%] | Active culture (Cricetinae gen. sp. [9]) [%] | Active culture (Cricetinae gen. sp. [10]) [%] | Active culture (Cricetinae gen. sp. [11]) [%] | Active culture (Cricetinae gen. sp. [12]) [%] | Ratio [13]
CC1=C(/C=C/C(C)=C/c2ccc(C(=O)O)cc2)C(C)(C)CCC1 | 1 | – | – | – | – | – | – | – | – | – | – | – | –
CC1=C(/C=C/c2ccc3cc(C(=O)O)ccc3c2)C(C)(C)CCC1 | – | 20 | 48 | 46 | 92 | 30 | 0.4 | 100 | – | – | – | – | –
CC1(C)CCC(C)(C)c2cc(-c3ccc4cc(C(=O)O)ccc4c3)ccc21 | – | – | 80 | – | – | 56 | – | – | 95 | 77 | 100 | 27 | > 10
